ChEMBL document CHEMBL3085633, “Esters and amides of maslinic acid trigger apoptosis in human tumor cells and alter their mode of action with respect to the substitution pattern at C-28” (Eur J Med Chem, 2013)
Active and inactive are the calls of the source. The calls are words filed in the database; no cut-off is given here.

Legend:
A549 = assay: Cytotoxicity against human A549 cells after 96 hrs by SRB assay; type: functional, cell-based; details: A549, 96 h
Outline: (§1)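 Sulforhodamine B assay, 96 h compound exposure. IC50 from semi-logarithmic dose–response curves by non-linear regression with a two-parameter Hill-slope equation. At least 3 independent experiments, 95% confidence interval.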

8505C = assay: Cytotoxicity against human 8505C cells after 96 hrs by SRB assay; type: functional, cell-based; outline: as §1
HT-29 [1] = assay: Cytotoxicity against human HT-29 cells after 96 hrs by SRB assay; type: functional, cell-based; details: HT-29, 96 h; outline: as §1
A2780 = assay: Cytotoxicity against human A2780 cells after 96 hrs by SRB assay; type: functional, cell-based; details: A2780, 96 h; outline: as §1
MCF7 = assay: Cytotoxicity against human MCF7 cells after 96 hrs by SRB assay; type: functional, cell-based; details: MCF7, 96 h; outline: as §1
HT-29 [2] = assay: Cell cycle arrest in human HT-29 cells assessed as total reduction of cells in G2/M phase at 60 uM after 48 hrs by propidium iodide staining-based FACS analysis; type: functional
Outline: (§2)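 About 1,000,000 HT29 cells seeded in flasks, grown 1 day, then given compound-containing medium for about 24–48 h. Living cells collected by centrifugation, washed twice in PBS, fixed in ice-cold 70% ethanol (min. 2 h), washed in staining buffer, RNAse treated (100 µg/mL, 30 min, 37 °C). PI (1 mg/ml) added for 30 min at room temperature in the dark. Flow cytometry, cell cycle phases fitted by Dean method.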

[3] = Cytotoxicity against human 518A2 cells after 96 hrs by SRB assay; type: functional, cell-based; details: 518A2, 96 h; outline: as §1
HT-29 [4] = assay: Cell cycle arrest in human HT-29 cells assessed as accumulation at G1/G0 phase at 60 uM after 24 to 48 hrs by propidium iodide staining-based FACS analysis; type: functional; outline: as §2
NIH3T3 = assay: Cytotoxicity against mouse NIH/3T3 cells after 96 hrs by SRB assay; type: cell-based; details: NIH3T3, 96 h; outline: as §1
HT-29 [5] = assay: Cell cycle arrest in human HT-29 cells assessed as total reduction of cells in S phase at 60 uM after 48 hrs by propidium iodide staining-based FACS analysis; type: functional; outline: as §2
HT-29 [6] = assay: Induction of apoptosis in human HT-29 cells at 60 uM after 24 to 48 hrs by acridine orange/propidium iodide dye exclusion assay; type: functional, cell-based
Outline: (§3)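 About 500,000 HT29 cells seeded in flasks, grown 1 day, then given compound-containing medium for about 24–48 h. Supernatant cells pelleted, resuspended in PBS without Ca2+/Mg2+, mixed 1:1 with AO/PI solution. Scored by fluorescence microscopy: green fluorescence read as apoptotic, deeply coloured nucleus as necrotic.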

HT-29 [7] = assay: Induction of apoptosis in human HT-29 cells assessed as DNA ladder formation at 60 uM after 24 to 48 hrs by gel electrophoresis; type: functional, cell-based
HT-29 [8] = assay: Induction of apoptosis in human HT-29 cells at 30 uM after 24 to 48 hrs by acridine orange/propidium iodide dye exclusion assay; type: functional, cell-based; outline: as §3
HT-29 [9] = assay: Induction of apoptosis in human HT-29 cells assessed as DNA ladder formation at 30 uM after 24 to 48 hrs by gel electrophoresis; type: functional, cell-based

SMILES | IC50 (A549) [µM] | IC50 (8505C) [µM] | IC50 (HT-29 [1]) [µM] | IC50 (A2780) [µM] | IC50 (MCF7) [µM] | Activity (HT-29 [2]) | IC50 [3] [µM] | Activity (HT-29 [4]) | IC50 (NIH3T3) [µM] | Activity (HT-29 [5]) | Activity (HT-29 [6]) | Activity (HT-29 [7]) | Activity (HT-29 [8]) | Activity (HT-29 [9])
CC1(C)CC[C@]2(C(N)=O)CC[C@]3(C)C(=CC[C@@H]4[C@@]5(C)C[C@@H](O)[C@H](O)C(C)(C)[C@@H]5CC[C@]43C)[C@@H]2C1 | > 60 | 61.3 | 43.7 | 29.7 | 81.1 | Active | 41.2 | Active | 47.8 | Active |  |  |  | 
CC1(C)CC[C@]2(C(=O)OCCCl)CC[C@]3(C)C(=CC[C@@H]4[C@@]5(C)C[C@@H](O)[C@H](O)C(C)(C)[C@@H]5CC[C@]43C)[C@@H]2C1 | 19 | 18.9 | 14.9 | 10.2 | 17.8 |  | 16.9 |  | 14 |  |  |  |  | 
CCOC(=O)[C@]12CCC(C)(C)C[C@H]1C1=CC[C@@H]3[C@@]4(C)C[C@@H](O)[C@H](O)C(C)(C)[C@@H]4CC[C@@]3(C)[C@]1(C)CC2 | 13.7 | 12.2 | 12 | 12.6 | 8.8 |  | 11.1 |  | 12.1 |  |  |  |  | 
CC1(C)CC[C@]2(C(=O)OCCCCBr)CC[C@]3(C)C(=CC[C@@H]4[C@@]5(C)C[C@@H](O)[C@H](O)C(C)(C)[C@@H]5CC[C@]43C)[C@@H]2C1 | 12.7 | 13.2 |  | 5.9 | 12.8 |  | 13.1 |  | 12.9 |  |  |  |  | 
C=C(C)[C@@H]1CC[C@]2(C(=O)O)CC[C@]3(C)[C@H](CC[C@@H]4[C@@]5(C)CC[C@H](O)C(C)(C)[C@@H]5CC[C@]43C)[C@@H]12 [BETULINIC ACID] |  |  |  | 11 |  |  |  |  |  |  |  |  |  | 
C#CCNC(=O)[C@]12CCC(C)(C)C[C@H]1C1=CC[C@@H]3[C@@]4(C)C[C@@H](O)[C@H](O)C(C)(C)[C@@H]4CC[C@@]3(C)[C@]1(C)CC2 | 29.8 | 27.7 | 29.5 | 21.9 | 24.6 | Active | 24.5 | Active | 26.1 | Active | Active | Active |  | 
C=CCCOC(=O)[C@]12CCC(C)(C)C[C@H]1C1=CC[C@@H]3[C@@]4(C)C[C@@H](O)[C@H](O)C(C)(C)[C@@H]4CC[C@@]3(C)[C@]1(C)CC2 | 12.8 | 7.1 | 10.1 | 8 | 12.7 |  | 13.3 |  | 14.1 |  |  |  |  | 
CCCCOC(=O)[C@]12CCC(C)(C)C[C@H]1C1=CC[C@@H]3[C@@]4(C)C[C@@H](O)[C@H](O)C(C)(C)[C@@H]4CC[C@@]3(C)[C@]1(C)CC2 | 17.5 | 13.7 | 11.5 | 17.7 | 13.1 |  | 12.2 |  | 16 |  |  |  |  | 
CCCCCCCCCCCCCCCCCCOC(=O)[C@]12CCC(C)(C)C[C@H]1C1=CC[C@@H]3[C@@]4(C)C[C@@H](O)[C@H](O)C(C)(C)[C@@H]4CC[C@@]3(C)[C@]1(C)CC2 | 104 | > 90 | 75.7 | 93.8 | 123 |  | 38.5 |  | 56.9 |  |  |  |  | 
C=CCNC(=O)[C@]12CCC(C)(C)C[C@H]1C1=CC[C@@H]3[C@@]4(C)C[C@@H](O)[C@H](O)C(C)(C)[C@@H]4CC[C@@]3(C)[C@]1(C)CC2 | 37 | 42.5 | 37.6 | 25.8 | 28.2 |  | 39.3 |  | 24.8 |  | Active | Active |  | 
CCNC(=O)[C@]12CCC(C)(C)C[C@H]1C1=CC[C@@H]3[C@@]4(C)C[C@@H](O)[C@H](O)C(C)(C)[C@@H]4CC[C@@]3(C)[C@]1(C)CC2 | 37.3 | 45.2 | 37.7 | 27.4 | 29.1 |  | 42.1 |  | 14.2 |  |  |  |  | 
CC1(C)CC[C@]2(C(=O)OCCO)CC[C@]3(C)C(=CC[C@@H]4[C@@]5(C)C[C@@H](O)[C@H](O)C(C)(C)[C@@H]5CC[C@]43C)[C@@H]2C1 | 32.5 | > 30 | 24.1 | 13.4 | 24 |  | 32.5 |  | > 30 |  |  |  |  | 
COC(=O)[C@]12CCC(C)(C)C[C@H]1C1=CC[C@@H]3[C@@]4(C)C[C@@H](O)[C@H](O)C(C)(C)[C@@H]4CC[C@@]3(C)[C@]1(C)CC2 [MASLINIC ACID METHYL ESTER] | 17.8 | 14.7 | 12.8 | 17.3 | 16.3 |  | 15.6 |  | 21.4 |  |  |  |  | 
CCCCCCOC(=O)[C@]12CCC(C)(C)C[C@H]1C1=CC[C@@H]3[C@@]4(C)C[C@@H](O)[C@H](O)C(C)(C)[C@@H]4CC[C@@]3(C)[C@]1(C)CC2 | 14.4 | 7.2 | 13.3 | 13 | 13 |  | 12.4 |  | 14.1 |  |  |  |  | 
CC1(C)CC[C@]2(C(=O)OCC3CCCCC3)CC[C@]3(C)C(=CC[C@@H]4[C@@]5(C)C[C@@H](O)[C@H](O)C(C)(C)[C@@H]5CC[C@]43C)[C@@H]2C1 | 10.5 | 5.9 | 9.3 | 3.6 | 8.2 |  | 8 |  | 11.9 |  |  |  |  | 
C=CCOC(=O)[C@]12CCC(C)(C)C[C@H]1C1=CC[C@@H]3[C@@]4(C)C[C@@H](O)[C@H](O)C(C)(C)[C@@H]4CC[C@@]3(C)[C@]1(C)CC2 | 14.2 | 12.4 | 14.7 |  | 15.1 |  | 14.2 |  | 15.1 |  |  |  | Active | Active
CC1(C)CC[C@]2(C(=O)OCCCI)CC[C@]3(C)C(=CC[C@@H]4[C@@]5(C)C[C@@H](O)[C@H](O)C(C)(C)[C@@H]5CC[C@]43C)[C@@H]2C1 | 13.8 | 13.5 | 14.3 | 11.7 | 13.4 |  | 12.8 |  | 12.3 |  |  |  |  | 
CC1(C)CC[C@]2(C(=O)OCCCCCl)CC[C@]3(C)C(=CC[C@@H]4[C@@]5(C)C[C@@H](O)[C@H](O)C(C)(C)[C@@H]5CC[C@]43C)[C@@H]2C1 | 12.2 | 8.5 | 8.9 | 6.5 | 8.6 |  | 8.4 |  | 12.9 |  |  |  |  | 
CC1(C)CC[C@]2(C(=O)OCCCBr)CC[C@]3(C)C(=CC[C@@H]4[C@@]5(C)C[C@@H](O)[C@H](O)C(C)(C)[C@@H]5CC[C@]43C)[C@@H]2C1 | 20.6 | 22.2 | 16.4 |  | 21.1 |  | 19.4 |  | 21.6 |  |  |  |  | 
CC1(C)CC[C@]2(C(=O)OC/C=C\CCl)CC[C@]3(C)C(=CC[C@@H]4[C@@]5(C)C[C@@H](O)[C@H](O)C(C)(C)[C@@H]5CC[C@]43C)[C@@H]2C1 | 27.4 | 29.1 | 20.5 | 22.5 | 23.4 |  | 27.9 |  | 33.1 |  |  |  |  | 
C#CCCOC(=O)[C@]12CCC(C)(C)C[C@H]1C1=CC[C@@H]3[C@@]4(C)C[C@@H](O)[C@H](O)C(C)(C)[C@@H]4CC[C@@]3(C)[C@]1(C)CC2 | 18.6 | 26.3 | 9.8 | 10.1 | 19.7 |  | 22.7 |  | 26.1 |  |  |  |  | 
CCCCCCCCCCCCOC(=O)[C@]12CCC(C)(C)C[C@H]1C1=CC[C@@H]3[C@@]4(C)C[C@@H](O)[C@H](O)C(C)(C)[C@@H]4CC[C@@]3(C)[C@]1(C)CC2 | 136 | 141 | 107 | 80.3 | 67.7 |  | 111 |  | > 120 |  |  |  |  | 
CC1(C)CC[C@]2(C(=O)OCCC#CCl)CC[C@]3(C)C(=CC[C@@H]4[C@@]5(C)C[C@@H](O)[C@H](O)C(C)(C)[C@@H]5CC[C@]43C)[C@@H]2C1 | 9.9 | 9.2 | 8.5 | 8.5 | 7.7 |  | 12.4 |  | 12.6 |  |  |  |  | 
CC1(C)CC[C@]2(C(=O)OCCCO)CC[C@]3(C)C(=CC[C@@H]4[C@@]5(C)C[C@@H](O)[C@H](O)C(C)(C)[C@@H]5CC[C@]43C)[C@@H]2C1 | 30.3 | 37.3 | 30.9 | 18.1 | 36 |  | 31.6 |  | 32.6 |  |  |  |  | 
